≈ marks a conversion by molar mass, not a printed value. Where two headings read alike, the source gives them in different places. Values belong to the compound of their own block, whether it stands above or below them. Non-standard residues stand in square brackets, D forms with d. Residues, ends and D or L forms follow the SMILES beside them. *: point of attachment. Decanoyl = CCCCCCCCCC(=O)*; Octanoyl = CCCCCCCC(=O)*
Legend:
E. coli ATCC25922 [1] = details: LL-37; ref [36]; cited from earlier work
[2] = tested on: Klebsiella pneumonia ATCC 13883; details: LL-37; ref [36]; cited from earlier work
human red blood cells [3] = details: LL-37; ref [36]; cited from earlier work
S. aureus USA300 LAC [4] = details: for Minimal inhibitory concentration (MIC): USA300, pH 7.4
P. aeruginosa PAO1 [5] = details: LL-37; ref [36]; cited from earlier work
S. aureus USA300 LAC [6] = assay: Resistance development, multiple passage experiment; type: cell-based, Staphylococcus aureus; details: 14 days/passages at sub-MIC; average of three independent experiments
E. coli ATCC25922 [7] = tested on: E. coli ATCC25922
S. aureus V8 protease = S. aureus V8 protease (Staphylococcus aureus, UniProt P0C1U8); type: in vitro ADME; details: 10 mM PBS pH 7.4, 37 °C, 3 h and 1 day, SDS-PAGE, Coomassie
[8] = tested on: Klebsiella pneumonia ATCC 13883; type: cell-based, Klebsiella pneumoniae
human red blood cells [9] = type: cell-based; details: red cells of human, 1 h
HaCaT cells = type: cell-based, human
P. aeruginosa PAO1 [10] = type: cell-based, Pseudomonas aeruginosa
S. aureus USA300 LAC [11] = assay: Bacterial membrane permeation; type: cell-based, Staphylococcus aureus; details: 12.5 μM, 37 °C, fluorescence read every 5 min
Procedure, shortened: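 Exponential-phase S. aureus USA300 at final OD600 ~0.1 in TSB or PBS, with propidium iodide (20 μM as added) and serially diluted peptide (12.5 μM in figure). Daptomycin and rifamycin serve as controls. Incubated at 37 °C with 100 rpm shaking in a plate reader. Fluorescence (ex 584/em 620 nm) read every 5 min for 24 cycles; average values plotted.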

S. aureus USA300 LAC [12] = assay: Systemic efficacy in neutropenic murine infection model; type: in vivo, mouse; details: neutropenic mice, single dose 5 mg/kg i.p., n = 8, vs untreated
Procedure, shortened: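 Female C57BL/6 mice, 6 weeks old, made neutropenic with cyclophosphamide (day 1 150 mg/kg, day 4 100 mg/kg). Day 5: i.p. infection with ~2×10⁶ CFU S. aureus USA300. Single i.p. peptide dose 2 h later. Spleen, liver, lung and kidney weighed, homogenized in PBS, diluted, plated on blood agar (37 °C, overnight). CFU per tissue; Mann-Whitney test.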

C57BL/6 mice = assay: In vivo toxicity; design: species or system mouse
[13] = tested on: MCP-1, IL-17A, IL-10, TNF-α; assay: Cytokine levels in tissues surrounding catheters; type: in vivo, mouse; details: tissue surrounding catheter, day 3 after peptide treatment
Procedure, shortened: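 Catheter biofilm mouse model under ketamine/xylazine (100/10 mg/kg) anesthesia. Peptide 15 mg/kg injected at five sites in and around the catheter 2 h post infection. Untreated infected and uninfected-catheter groups included. Day 3: CO₂ euthanasia, peri-catheter tissue harvested and homogenized, stored at −80 °C. Cytokines quantified by individual mouse cytokine ELISA kits in duplicate with standards.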

fungal proteinase K = fungal proteinase K (Parengyodontium album, UniProt P06873); assay: Protease stability by SDS-PAGE, proteinase K; type: in vitro ADME; details: 10 mM PBS pH 7.4, 37 °C, 1 day, Coomassie
Sequence of fungal proteinase K (P06873 106-384): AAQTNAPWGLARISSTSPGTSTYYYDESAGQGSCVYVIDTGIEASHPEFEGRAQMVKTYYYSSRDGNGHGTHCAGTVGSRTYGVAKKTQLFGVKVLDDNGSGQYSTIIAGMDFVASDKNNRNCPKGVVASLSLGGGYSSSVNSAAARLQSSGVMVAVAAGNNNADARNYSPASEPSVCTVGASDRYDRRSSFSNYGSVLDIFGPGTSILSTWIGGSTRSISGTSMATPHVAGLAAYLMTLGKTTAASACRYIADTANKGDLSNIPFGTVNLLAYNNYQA

Structure (SMILES): CC[C@H](C)[C@H](NC(=O)[C@H](CCCCN)NC(=O)[C@H](CCC(=O)O)NC(=O)[C@H](CCCCN)NC(=O)[C@H](CO)NC(=O)[C@H](CCCCN)NC(=O)[C@H](CCCNC(=N)N)NC(=O)[C@H](Cc1ccccc1)NC(=O)[C@H](Cc1ccccc1)NC(=O)[C@H](CC(=O)O)NC(=O)CNC(=O)[C@H](CC(C)C)NC(=O)[C@@H](N)CC(C)C)C(=O)NCC(=O)N[C@@H](CCCCN)C(=O)N[C@@H](CCC(=O)O)C(=O)N[C@@H](Cc1ccccc1)C(=O)N[C@@H](CCCCN)C(=O)N[C@@H](CCCNC(=N)N)C(=O)N[C@H](C(=O)N[C@H](C(=O)N[C@@H](CCC(N)=O)C(=O)N[C@@H](CCCNC(=N)N)C(=O)N[C@H](C(=O)N[C@@H](CCCCN)C(=O)N[C@@H](CC(=O)O)C(=O)N[C@@H](Cc1ccccc1)C(=O)N[C@@H](CC(C)C)C(=O)N[C@@H](CCCNC(=N)N)C(=O)N[C@@H](CC(N)=O)C(=O)N[C@@H](CC(C)C)C(=O)N[C@H](C(=O)N1CCC[C@H]1C(=O)N[C@@H](CCCNC(=N)N)C(=O)N[C@H](C(=O)N[C@@H](CCC(=O)O)C(=O)N[C@@H](CO)C(=O)O)[C@@H](C)O)C(C)C)[C@@H](C)CC)C(C)C)[C@@H](C)CC [LL-37]
MIC EC (E. coli ATCC25922 [1]): 3.1 to 6.2 µM
MIC KP [2]: 6.2 µM (≈ 27.9 µg/mL)
HC50 (human red blood cells [3]): 170 µM
Minimal inhibitory concentration against S. aureus (S. aureus USA300 LAC [4]; 10% TSB): 50 µM (≈ 225 µg/mL)
Minimal inhibitory concentration against S. aureus (S. aureus USA300 LAC [4]; 50% TSB): >50 µM
Minimal inhibitory concentration against S. aureus (S. aureus USA300 LAC [4]; 100% MHB): >50 µM
Minimal inhibitory concentration against S. aureus (S. aureus USA300 LAC [4]; 100% TSB): >50 µM
MIC PA (P. aeruginosa PAO1 [5]): >50 µM

Structure (SMILES): CCOc1ccc2ccccc2c1C(=O)N[C@@H]1C(=O)N2[C@@H]1SC(C)(C)[C@@H]2C(=O)O [nafcillin, reference compound]
MIC increase during serial passages (S. aureus USA300 LAC [6]): over 30 fold

Structure (SMILES): CCCCCCCCCC(=O)N[C@@H](CCCCN)C(=O)N[C@@H](CCCNC(=N)N)C(=O)N[C@H](C(=O)N[C@@H](Cc1c[nH]c2ccccc12)C(=O)N[C@@H](CCC(N)=O)C(=O)N[C@@H](CCCNC(=N)N)C(=O)N[C@H](C(=O)N[C@@H](CCCCN)C(N)=O)[C@@H](C)CC)[C@@H](C)CC [Peptide C10-KR8] (Decanoyl-KRIWQRIK-NH2)
MIC EC (E. coli ATCC25922 [7]): 12.5 µM (≈ 16 µg/mL)
stability to S. aureus V8 protease (S. aureus V8 protease): except for S. aureus V8 protease
MIC SA (S. aureus USA300 LAC [4]; USA300): 1.5 to 3.1 µM
Minimal inhibitory concentration (MIC) (S. aureus USA300 LAC [4]): 3.1 µM (≈ 3.97 µg/mL)
MIC KP [8]: 50 µM (≈ 64 µg/mL)
HC50 (human red blood cells [9]): 300 µM

MIC EC (E. coli ATCC25922 [7]): 6.2 µM (≈ 9.39 µg/mL)
Minimal inhibitory concentration (MIC) (S. aureus USA300 LAC [4]): 6.2 µM (≈ 9.39 µg/mL)
MIC KP [8]: 25 µM (≈ 37.9 µg/mL)
MIC PA (P. aeruginosa PAO1 [10]): 6.2 µM (≈ 9.39 µg/mL)
Structure (SMILES): CCCCCCCC(=O)N[C@@H](CCCCN)C(=O)N[C@@H](CCCNC(=N)N)C(=O)N[C@H](C(=O)N[C@@H](Cc1c[nH]c2ccccc12)C(=O)N[C@@H](CCC(N)=O)C(=O)N[C@@H](CCCNC(=N)N)C(=O)N[C@H](C(=O)N[C@@H](CCCCN)C(=O)N[C@@H](CC(=O)O)C(=O)N[C@@H](Cc1ccccc1)C(N)=O)[C@@H](C)CC)[C@@H](C)CC [Peptide C8-KR10] (Octanoyl-KRIWQRIKDF-NH2)
relative toxicity to HaCaT cells (HaCaT cells): slightly less toxic than C8-KR10d

Structure (SMILES): CO[C@H]1/C=C/O[C@@]2(C)Oc3c(C)c(O)c4c(O)c(cc(O)c4c3C2=O)NC(=O)/C(C)=C\C=C\[C@H](C)[C@H](O)[C@@H](C)[C@@H](O)[C@@H](C)[C@H](OC(C)=O)[C@@H]1C [rifamycin, reference compound]
membrane permeation (propidium iodide fluorescence) (S. aureus USA300 LAC [11]): unable to achieve the same effect

Structure (SMILES): CCCCCCCCCC(=O)N[C@H](CCCCN)C(=O)N[C@H](CCCNC(=N)N)C(=O)N[C@@H](C(=O)N[C@H](Cc1c[nH]c2ccccc12)C(=O)N[C@H](CCC(N)=O)C(=O)N[C@H](CCCNC(=N)N)C(=O)N[C@@H](C(=O)N[C@H](CCCCN)C(N)=O)[C@H](C)CC)[C@H](C)CC [Peptide C10-KR8d] (Decanoyl-[dK][dR][dI][dW][dQ][dR][dI][dK]-NH2)
CFU decrease in kidney (S. aureus USA300 LAC [12]): not in spleen and kidney
CFU decrease in spleen (S. aureus USA300 LAC [12]): not in spleen and kidney
relative toxicity to HaCaT cells (HaCaT cells): slightly more toxic than C10-KR8
membrane permeation (propidium iodide fluorescence) (S. aureus USA300 LAC [11]): able to permeate the membranes
stability to S. aureus V8 protease (S. aureus V8 protease): resistant
survival (C57BL/6 mice; 10 mg/kg i.p., female C57BL/6 mice n=3, 5 days observation): all mice survived
survival (C57BL/6 mice; 20 mg/kg i.p., female C57BL/6 mice n=3, 5 days observation): all mice survived
survival (C57BL/6 mice; 40 mg/kg i.p., female C57BL/6 mice n=3, died in a day): all mice died
maximal tolerated dose (MTD) (C57BL/6 mice; i.p., C57BL/6 mice, 20 mg/kg or more but less than 40 mg/kg): ≥ 20 mg/kg
IL-10 level [13]: decrease
IL-17A level [13]: up-regulation
MCP-1/CCL2 level [13]: up-regulation
TNFα level [13]: decrease
Minimal inhibitory concentration (MIC) (S. aureus USA300 LAC [4]): 3.1 µM (≈ 3.97 µg/mL)
MIC increase during serial passages (S. aureus USA300 LAC [6]): no changes
MIC KP [8]: 25 µM (≈ 32 µg/mL)
MIC PA (P. aeruginosa PAO1 [10]): 6.2 µM (≈ 7.94 µg/mL)
HC50 (human red blood cells [9]): 300 µM
stability to fungal proteinase K (fungal proteinase K): resistant

— publication PMC9082781 (ACS infectious diseases, 2021)
